Laboratory results: publication PMC3689924 (Pharmacology, 2012)
Values joined by “and” are separate entries in the source; they are usually repeats but may differ in a detail not shown here. Identical values can stand only once. “Also recorded” adds a separate entry of the source. Like-named read-outs stand apart in the source and are kept apart here.

Tests used:
Pgp [1] = details: 2 mg/kg dose; cited from earlier work
Pgp at the human BBB = details: cited from earlier work
[2] = assay type: in vitro ADME, human; details: for TQD concentration in plasma after storage: mean±SD of four determinations
Outline: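 Plasma was spiked at 0.1, 0.5 and 2.0 μg/ml and split into 16 aliquots per level. Four aliquots were analysed by HPLC at once as the baseline. The rest were stored 24 h, 1 month or 3 months at RT, 4°C, −20°C or −80°C, then quantified. Results are given as mean of four determinations and percent of baseline; stability criterion was 95%.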

Pgp [3] = details: at low concentrations; cited from earlier work
[4] = Safety and tolerability of single i.v. doses of TQD in healthy volunteers; assay type: in vivo, human
Outline: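 15 healthy males were given single i.v. infusions at 4, 6 or 8 mg/kg and kept on the ward under continuous observation until 24 h after infusion end. Blood pressure, heart rate and ECG were recorded repeatedly over the first 24 h. Monitoring included clinical chemistry, coagulation, haematology and adverse events. Physical examination, vital signs, AE check, and blood and urine analysis were repeated within one week.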

[5] = assay type: in vivo, human; details: for t½: terminal elimination
Outline: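 Healthy males (n=5 per dose group). Vehicle stock of 20% ethanol/80% propylene glycol, diluted to 0.6 mg/ml in 5% dextrose, infused i.v. at 375 ml/h to target dose. Heparinised blood taken pre-dose, at 25/50/75% and end of infusion, then to 1440 min. Plasma methanol-precipitated, C18 HPLC-MS, calibration 0.005–5 μg/ml, LLOQ 5 ng/ml. Cmax observed; AUC0-n, Vss, CL, t½ calculated.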

[6] = tested on: breast cancer resistance protein (BCRP); details: at low concentrations; cited from earlier work
[7] = single i.v. doses up to 8 mg/kg BW
[8] = 4 mg/kg BW i.v. infusion, individual subjects 1-5
[9] = 6 mg/kg BW i.v. infusion, individual subjects 6-10
[10] = 8 mg/kg BW i.v. infusion, individual subjects 11-15

For `COc1cc2c(cc1OC)CN(CCc1ccc(NC(=O)c3cc(OC)c(OC)cc3NC(=O)c3cnc4ccccc4c3)cc1)CC2` [TQD, tariquidar], the “inhibition of Pgp-mediated rhodamine 123 efflux from CD56-positive lymphocytes” value (Pgp [1]) is given as “fully inhibit”, the “increase in (R)-[11C]verapamil brain distribution” value (Pgp at the human BBB; 8 mg/kg TQD dose, healthy subjects, PET) is given as 3 fold and the “inhibition of Pgp at the human BBB” value (Pgp at the human BBB; 8 mg/kg TQD dose, plateau in concentration-response curve) is given as “complete inhibition”. The EC50 (Pgp at the human BBB; read-out: half-maximum effect concentration (EC50) for functional inhibition of Pgp at the human BBB) was 669 nM, the percent of baseline ([2]; 0.1 μg/ml, 4°C, 1 month) was 7.2% and the “TQD concentration in plasma after storage” value (shortened to “TQD concentration in plasma”) ([2]; 0.1 μg/ml, 4°C, 1 month) was 0.007 ± 0.001 µg/mL. For the same compound, the percent of baseline ([2]; 0.1 μg/ml, 4°C, 3 months) was 3.1%, the “TQD concentration in plasma” value ([2]; 0.1 μg/ml, 4°C, 3 months) was 0.003 ± 0.000 µg/mL and the percent of baseline ([2]; 0.1 μg/ml, 4°C, 24 h) was 99%. For the same compound, the “TQD concentration in plasma” value ([2]; 0.1 μg/ml, 4°C, 24 h) was 0.099 ± 0.003 µg/mL, the percent of baseline ([2]; 0.1 μg/ml, RT, 1 month) was 8.6% and the “TQD concentration in plasma” value ([2]; 0.1 μg/ml, RT, 1 month) was 0.008 ± 0.000 µg/mL. The percent of baseline ([2]; 0.1 μg/ml, RT, 3 months) was 3.0%, the “TQD concentration in plasma” value ([2]; 0.1 μg/ml, RT, 3 months) was 0.003 ± 0.000 µg/mL and the percent of baseline ([2]; 0.1 μg/ml, RT, 24 h) was 100%. For the same compound, the “TQD concentration in plasma” value ([2]; 0.1 μg/ml, RT, 24 h) was 0.10 ± 0.004 µg/mL, the percent of baseline ([2]; 0.1 μg/ml, −20°C, 1 month) was 73.9% and the “TQD concentration in plasma” value ([2]; 0.1 μg/ml, −20°C, 1 month) was 0.073 ± 0.005 µg/mL. The percent of baseline ([2]; 0.1 μg/ml, −20°C, 3 months) was 40.8%, the “TQD concentration in plasma” value ([2]; 0.1 μg/ml, −20°C, 3 months) was 0.041 ± 0.004 µg/mL and the percent of baseline ([2]; 0.1 μg/ml, −20°C, 24 h) was 100%. For the same compound, the “TQD concentration in plasma” value ([2]; 0.1 μg/ml, −20°C, 24 h) was 0.10 ± 0.002 µg/mL, the percent of baseline ([2]; 0.1 μg/ml, −80°C, 1 month) was 78.1% and the “TQD concentration in plasma” value ([2]; 0.1 μg/ml, −80°C, 1 month) was 0.078 ± 0.006 µg/mL. The percent of baseline ([2]; 0.1 μg/ml, −80°C, 3 months) was 69.1%, the “TQD concentration in plasma” value ([2]; 0.1 μg/ml, −80°C, 3 months) was 0.069 ± 0.005 µg/mL and the percent of baseline ([2]; 0.1 μg/ml, −80°C, 24 h) was 98%. The “TQD concentration in plasma” value ([2]; 0.1 μg/ml, −80°C, 24 h) was 0.098 ± 0.003 µg/mL, the percent of baseline ([2]; 0.5 μg/ml, 4°C, 1 month) was 11.2% and the “TQD concentration in plasma” value ([2]; 0.5 μg/ml, 4°C, 1 month) was 0.056 ± 0.003 µg/mL. For the same compound, the percent of baseline ([2]; 0.5 μg/ml, 4°C, 3 months) was 3.4%, the “TQD concentration in plasma” value ([2]; 0.5 μg/ml, 4°C, 3 months) was 0.017 ± 0.001 µg/mL and the percent of baseline ([2]; 0.5 μg/ml, 4°C, 24 h) was 102%. The “TQD concentration in plasma” value ([2]; 0.5 μg/ml, 4°C, 24 h) was 0.51 ± 0.023 µg/mL, the percent of baseline ([2]; 0.5 μg/ml, RT, 3 months) was 1.7% and the “TQD concentration in plasma” value ([2]; 0.5 μg/ml, RT, 3 months) was 0.008 ± 0.001 µg/mL. The percent of baseline ([2]; 0.5 μg/ml, RT, 24 h) was 98%, the “TQD concentration in plasma” value ([2]; 0.5 μg/ml, RT, 24 h) was 0.49 ± 0.033 µg/mL and the percent of baseline ([2]; 0.5 μg/ml, −20°C, 1 month) was 77.6%. For the same compound, the “TQD concentration in plasma” value ([2]; 0.5 μg/ml, −20°C, 1 month) was 0.38 ± 0.021 µg/mL, the percent of baseline ([2]; 0.5 μg/ml, −20°C, 3 months) was 36.4% and the “TQD concentration in plasma” value ([2]; 0.5 μg/ml, −20°C, 3 months) was 0.18 ± 0.014 µg/mL. For the same compound, the percent of baseline ([2]; 0.5 μg/ml, −20°C, 24 h) was 99%, the “TQD concentration in plasma” value ([2]; 0.5 μg/ml, −20°C, 24 h) was 0.49 ± 0.014 µg/mL and the percent of baseline ([2]; 0.5 μg/ml, −80°C, 1 month) was 82.3%. For the same compound, the “TQD concentration in plasma” value ([2]; 0.5 μg/ml, −80°C, 1 month) was 0.41 ± 0.030 µg/mL, the percent of baseline ([2]; 0.5 μg/ml, −80°C, 3 months) was 53.9% and the “TQD concentration in plasma” value ([2]; 0.5 μg/ml, −80°C, 3 months) was 0.27 ± 0.023 µg/mL. The percent of baseline ([2]; 0.5 μg/ml, −80°C, 24 h) was 100%, the “TQD concentration in plasma” value ([2]; 0.5 μg/ml, −80°C, 24 h) was 0.50 ± 0.025 µg/mL and the percent of baseline ([2]; 2.0 μg/ml, 4°C, 1 month) was 9.5%. For the same compound, the “TQD concentration in plasma” value ([2]; 2.0 μg/ml, 4°C, 1 month) was 0.19 ± 0.004 µg/mL, the percent of baseline ([2]; 2.0 μg/ml, 4°C, 3 months) was 5.6% and the “TQD concentration in plasma” value ([2]; 2.0 μg/ml, 4°C, 3 months) was 0.11 ± 0.006 µg/mL. The percent of baseline ([2]; 2.0 μg/ml, 4°C, 24 h) was 98.5%, the “TQD concentration in plasma” value ([2]; 2.0 μg/ml, 4°C, 24 h) was 1.97 ± 0.050 µg/mL and the percent of baseline ([2]; 2.0 μg/ml, RT, 1 month) was 9.1%. The “TQD concentration in plasma” value ([2]; 2.0 μg/ml, RT, 1 month) was 0.18 ± 0.003 µg/mL, the percent of baseline ([2]; 2.0 μg/ml, RT, 3 months) was 2.8% and the “TQD concentration in plasma” value ([2]; 2.0 μg/ml, RT, 3 months) was 0.054 ± 0.004 µg/mL. The percent of baseline ([2]; 2.0 μg/ml, RT, 24 h) was 101%, the “TQD concentration in plasma” value ([2]; 2.0 μg/ml, RT, 24 h) was 2.02 ± 0.081 µg/mL and the percent of baseline ([2]; 2.0 μg/ml, −20°C, 1 month) was 75.8%. The “TQD concentration in plasma” value ([2]; 2.0 μg/ml, −20°C, 1 month) was 1.51 ± 0.065 µg/mL, the percent of baseline ([2]; 2.0 μg/ml, −20°C, 3 months) was 48.3% and the “TQD concentration in plasma” value ([2]; 2.0 μg/ml, −20°C, 3 months) was 0.97 ± 0.084 µg/mL. The percent of baseline ([2]; 2.0 μg/ml, −20°C, 24 h) was 99%, the “TQD concentration in plasma” value ([2]; 2.0 μg/ml, −20°C, 24 h) was 1.98 ± 0.075 µg/mL and the percent of baseline ([2]; 2.0 μg/ml, −80°C, 1 month) was 80.6%. For the same compound, the “TQD concentration in plasma” value ([2]; 2.0 μg/ml, −80°C, 1 month) was 1.62 ± 0.068 µg/mL, the percent of baseline ([2]; 2.0 μg/ml, −80°C, 3 months) was 61.5% and the “TQD concentration in plasma” value ([2]; 2.0 μg/ml, −80°C, 3 months) was 1.23 ± 0.056 µg/mL. For the same compound, the percent of baseline ([2]; 2.0 μg/ml, −80°C, 24 h) was 100.5%, the “TQD concentration in plasma” value ([2]; 2.0 μg/ml, −80°C, 24 h) was 2.01 ± 0.064 µg/mL and the “concentration dependency of degradation rate in plasma” value ([2]; 0.1, 0.5 and 2.0 μg/ml) was “No concentration dependency”. The “stability in plasma on storage longer than 24 h” value ([2]; 1 month, 3 months, even at −80°C) was “pronounced degradation”, the “stability in plasma (criterion 95%)” value ([2]; 24 h at RT, 4°C, −20°C and −80°C) was “stable” and the “concentration remaining relative to original values” ([2]; one month at −20°C) was 74-78%. For the same compound, the “concentration remaining relative to original values” ([2]; one month at −80°C) was 78-82%, the “concentration remaining relative to original concentration” value ([2]; one month of storage at RT or at 4°C) was “approximately 10%” and the “transport by Pgp” value (Pgp [3]) was “transported”. The “cases of metallic taste in the mouth” value ([4]; 15 subjects, 4-8 mg/kg i.v.) was “five cases”, the “heart rate, blood pressure and ECG” value ([4]; during and after TQD administration) was “did not significantly change” and the dose limiting toxicities ([4]; single i.v. doses 4, 6, 8 mg/kg) was “No dose limiting toxicities”. The “serious or severe AEs” value [4, 7] was “no serious or severe AEs”, the tolerability [4, 7] was “generally well tolerated” and the “blood chemistries, complete blood count and coagulation” value ([4]; whole study period) was “No subject had any significant change”. For the same compound, the CL [5, 8] was 11.29 L/h and 7.39 L/h and 9.22 L/h and 10.11 L/h, the Vss [5, 8] was 530 L and 571 L and 384 L and 445 L and the tmax [5, 8] was 1.38 h and 1.45 h and 1.55 h and 1.40 h. For the same compound, the t½ [5, 8] was 33 h and 55 h and 30 h and 31 h, the CL [5, 9] was 13.99 L/h and 15.15 L/h and 13.53 L/h and 11.35 L/h and the Vss [5, 9] was 645 L and 509 L and 680 L and 312 L and 559 L. For the same compound, the tmax [5, 9] was 2.45 h and 1.83 h and 2.23 h, the t½ [5, 9] was 34 h and 26 h and 33 h and 16 h and 35 h and the CL [5, 10] was 15.41 L/h and 16.21 L/h and 20.85 L/h and 22.15 L/h. For the same compound, the Vss [5, 10] was 521 L and 667 L and 380 L and 616 L, the tmax [5, 10] was 2.42 h and 2.28 h and 2.70 h and 2.26 h and the Cmax ([5]; 8 mg/kg BW i.v. infusion, individual subjects 11-15, plasma) was 1920 ng/mL and 1050 ng/mL and 1870 ng/mL and 1660 ng/mL. The t½ [5, 10] was 21 h and 25 h and 30 h and 14 h, the “concentration of possible metabolites in plasma samples” value ([5]; all plasma samples, 4-8 mg/kg i.v.) was “below the detection limit; also recorded: could not detect any metabolites” and the “dose dependency of plasma exposure AUC0-n” value ([5]; dose range from 2 to 8 mg/kg i.v.) was “largely increase linearly”. The “transport by breast cancer resistance protein (BCRP)” value [6] was “transported”.
